Results reported in paper PMC6860364 (British journal of haematology, 2017).

Key:
[1] = system: CT-L, T-L and C-L catalytic activities of the proteasome; test: Pharmacodynamics: proteasome activity in packed whole blood; type: in vivo, human; conditions: 0·4 and 0·5 mg/m^2 MRZ, study dosing schedule
[2] = Blood pharmacokinetics of MRZ in RRMM patients, Cycle 1 Day 8, non-compartmental; type: in vivo; conditions: human, iv
Summary of the method: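 Relapsed/refractory myeloma patients got the test compound at 0·3–0·5 mg/m² as a 2-h IV infusion on days 1, 4, 8 and 11 of 28-day cycles, with pomalidomide and oral dexamethasone. Saline hydration ran 1 h before and 2 h after infusion. Blood was sampled on Cycle 1 Day 8 pre-dose, at 40, 80 and 120 min into infusion, and 2–90 min after its end.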

[3] = historical studies; ref Harrison et al, 2016; cited from earlier work
[4] = preclinical studies; ref Di et al, 2016; cited from earlier work

C[C@@]12OC(=O)[C@]1([C@@H](O)[C@@H]1C=CCCC1)NC(=O)[C@@H]2CCCl [MRZ, Marizomib]
proteasome subunit inhibition in PWB [1]: Partial or complete proteasome subunit inhibition in PWB was achieved | Vd [2]: 41 to 86 L | clearance [2]: 4200 to 9400 mL/min | half-life [3]: 6 to 10 min | ability to cross the blood brain barrier (BBB) [4]: crosses the BBB
